These results are taken from ChEMBL document CHEMBL2321838, “Chemistry and pharmacological studies of 3-alkoxy-2,5-disubstituted-pyridinyl compounds as novel selective α4β2 nicotinic acetylcholine receptor ligands that reduce alcohol intake in rats” (J Med Chem, 2013).

Structures are written as SMILES. Active and inactive are the calls of the source. The calls are words filed in the database; no cut-off is given here.

The species entered for data set [1] is Rattus norvegicus. Put plainly: Selectivity ratio of Ki for rat alpha7 nACHR to rat alpha4beta2 nACHR.
The target in data set [2] is T1, Neuronal acetylcholine receptor; alpha3/beta4 (Rattus norvegicus, UniProt P04757+P12392). Put plainly: Desensitization of rat alpha3beta4 nACHR expressed in HEK293 cells assessed as inhibition of 86Rb+ efflux preincubated for 10 mins measured after 2 hrs by liquid scintillation counting analysis. The format is cell-based.
For data set [3], the species on record is Rattus norvegicus. Put plainly: Selectivity ratio of Ki for rat alpha3beta4 nACHR to rat alpha4beta2 nACHR.
The target in data set [4] is T2, Neuronal acetylcholine receptor; alpha4/beta2 (Homo sapiens, UniProt P17787+P43681). Put plainly: Agonist activity at human alpha4beta2 nACHR expressed in HEK293 cells assessed as […] by liquid scintillation counting analysis relative to nicotine. It counts as cell-based.
The target in data set [5] is T1, Neuronal acetylcholine receptor; alpha3/beta4. The data set is described as follows: Agonist activity at rat alpha3beta4 nACHR expressed in HEK293 cells assessed as […] by liquid scintillation counting analysis. It counts as cell-based.
Data set [6] concerns Rattus norvegicus. Put plainly: Reduction of alcohol intake in sc dosed alcohol-preferring rat after 2 to 24 hrs relative to vehicle-treated control. The format is functional, organism-based. In short, it runs like this:
(§1)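 Adult male selectively bred alcohol-preferring (P) rats with two-bottle access (water, alcohol) in Richter tubes, 12:12 light–dark, 22 °C. After stable baseline, single s.c. injection of 0.33, 1 or 3 mg/kg or vehicle; alcohol and water intake (g/kg) read at 2, 4, 6 and 24 h. Crossover, random assignment, ≥3 days between injections, n = 18; mean ± SEM.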

In data set [7] the test system is Rattus norvegicus. The data set is described as follows: Reduction of alcohol intake in alcohol-preferring rat at 3 mg/kg, sc after 6 to 24 hrs. The format is functional, organism-based. The arrangement: dose 3 mg/kg. In short, it runs like this:
as §1

Data set [8] relates to Rattus norvegicus. The data set is described as follows: Reduction of alcohol intake in alcohol-preferring rat at 1 mg/kg, sc after 24 hrs. It counts as functional, organism-based. The arrangement: dose 1 mg/kg. The gist of the method:
as §1

The test system of data set [9] is Rattus norvegicus. Put plainly: Reduction of alcohol intake in alcohol-preferring rat at […], sc after 2 to 24 hrs. The format is functional, organism-based. The arrangement: dose 0.33 mg/kg.
For data set [10], the system named is Mustela putorius furo. The data set is described as follows: Toxicity in ferret assessed as induction of stereotypical behavior at 1 to 30 mg/kg, sc measured for 60 mins. The format is organism-based. The arrangement: dose 1-30 mg/kg, route subcutaneous. The conditions noted are these: in vivo, 1 h. The gist of the method:
(§2)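 Male ferrets (0.9–1.5 kg), food withheld overnight, water ad libitum. After 30 min acclimation alone in an enclosure, single s.c. subscapular injection (1–30 mg/kg in 0.9% saline); emetic episodes and nausea-related stereotypical behaviours (gagging, licking, backward walking) scored by 60 min observation with video recording; n = 6.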

Data set [11] deals with Mustela putorius furo. Put plainly: Toxicity in ferret assessed as induction of emetic episodes at 1 to 30 mg/kg, sc measured for 60 mins. The format is organism-based. The arrangement: dose 1-30 mg/kg, route subcutaneous. Conditions: in vivo, 1 h. In short, it runs like this: as §2
The target of data set [12] is T2, Neuronal acetylcholine receptor; alpha4/beta2. Put plainly: Agonist activity at human alpha4beta2 nACHR expressed in HEK293 cells assessed as […] by liquid scintillation counting analysis. It counts as cell-based.
Data set [13] concerns the target T1, Neuronal acetylcholine receptor; alpha3/beta4. The data set is described as follows: Displacement of [3H]-Epibatidine from rat alpha3beta4 nACHR expressed in HEK293 cell membranes by liquid scintillation counting analysis. The arrangement: species or system Membrane.
For data set [14], the species on record is Rattus norvegicus. The data set is described as follows: Displacement of [3H]-Epibatidine from rat nACHR fore-brain by liquid scintillation counting analysis. Background: Displacement assays read how much labelled ligand stays bound in the presence of the test substance.
For data set [15], the target named is Neuronal acetylcholine receptor; alpha4/beta2 (Rattus norvegicus) (UniProt P09483+P12390). Put plainly: Ratio of (-)-nicotine Ki to compound Ki for rat alpha4beta2 nACHR. It counts as protein-complex assay.
Data set [16] relates to Mustela putorius furo. Put plainly: Toxicity in ferret assessed as cessation of movement at 0.5 mg/kg, sc measured for 60 mins. Conditions: in vivo, 1 h. The format is organism-based. The arrangement: dose 0.5 mg/kg, route subcutaneous. The gist of the method:
(§3)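 Male ferrets (0.9−1.5 kg), food withheld overnight, water ad libitum. Drug in 0.9% saline, given subcutaneously in the subscapular region after a 30 min acclimation in an individual polycarbonate enclosure. Emesis and nausea-linked behaviours (retching, oral stereotypy, backward walking, locomotion) were scored by 60 min observation with video recording. Affected animals were then given granisetron plus dexamethasone 1 mg/kg i.p.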

The subject of data set [17] is Mustela putorius furo. Put plainly: Toxicity in ferret assessed as induction of emetic episodes at 0.5 mg/kg, sc measured for 60 mins. It counts as organism-based. The arrangement: dose 0.5 mg/kg, route subcutaneous. Conditions: in vivo, 1 h. In short, it runs like this: as §3
The subject of data set [18] is Mustela putorius furo. The data set is described as follows: Toxicity in ferret assessed as increase in breathing at 0.5 mg/kg, sc measured for 60 mins. It counts as organism-based. The arrangement: dose 0.5 mg/kg, route subcutaneous. The conditions noted are these: in vivo, 1 h. In short, it runs like this:
as §3

The subject of data set [19] is Mustela putorius furo. The data set is described as follows: Toxicity in ferret assessed as reduction in locomotor behavior at 0.5 mg/kg, sc measured 1.05 mins to 1 hr post injection. It counts as organism-based. Conditions: in vivo. The arrangement: dose 0.5 mg/kg, route subcutaneous. The gist of the method:
as §3

Data set [20] relates to Mustela putorius furo. The data set is described as follows: Toxicity in ferret assessed as induction of licking behavior at 0.5 mg/kg, sc measured 2.20 mins post injection. The format is organism-based. The arrangement: dose 0.5 mg/kg, route subcutaneous. The conditions noted are these: in vivo, 132 s. In short, it runs like this:
as §3

Data set [21] relates to Mustela putorius furo. Put plainly: Toxicity in ferret assessed as backward walking episodes at 0.5 mg/kg, sc measured 2.20 mins post injection. The conditions noted are these: in vivo, 132 s. The format is organism-based. The arrangement: dose 0.5 mg/kg, route subcutaneous. In short, it runs like this:
as §3

Data set [22] concerns Mustela putorius furo. The data set is described as follows: Toxicity in ferret assessed as induction of retching at 0.5 mg/kg, sc measured for 60 mins. The format is organism-based. The arrangement: dose 0.5 mg/kg, route subcutaneous. Conditions: in vivo, 1 h. The gist of the method:
as §3

Data set [23] addresses T2, Neuronal acetylcholine receptor; alpha4/beta2. The data set is described as follows: Desensitization of human alpha4beta2 nACHR expressed in HEK293 cells assessed as inhibition of 86Rb+ efflux preincubated for 10 mins measured after 2 hrs by liquid scintillation counting analysis. It counts as cell-based.
For data set [24], the target named is Neuronal acetylcholine receptor; alpha3/beta4 (Rattus norvegicus) (UniProt P04757+P12392). The data set is described as follows: Agonist activity at rat alpha3beta4 nACHR expressed in HEK293 cells assessed as stimulation of 86Rb+ efflux after 2 hrs by liquid scintillation counting analysis relative to nicotine. It counts as cell-based.

T2 sequence (P17787 whole entry): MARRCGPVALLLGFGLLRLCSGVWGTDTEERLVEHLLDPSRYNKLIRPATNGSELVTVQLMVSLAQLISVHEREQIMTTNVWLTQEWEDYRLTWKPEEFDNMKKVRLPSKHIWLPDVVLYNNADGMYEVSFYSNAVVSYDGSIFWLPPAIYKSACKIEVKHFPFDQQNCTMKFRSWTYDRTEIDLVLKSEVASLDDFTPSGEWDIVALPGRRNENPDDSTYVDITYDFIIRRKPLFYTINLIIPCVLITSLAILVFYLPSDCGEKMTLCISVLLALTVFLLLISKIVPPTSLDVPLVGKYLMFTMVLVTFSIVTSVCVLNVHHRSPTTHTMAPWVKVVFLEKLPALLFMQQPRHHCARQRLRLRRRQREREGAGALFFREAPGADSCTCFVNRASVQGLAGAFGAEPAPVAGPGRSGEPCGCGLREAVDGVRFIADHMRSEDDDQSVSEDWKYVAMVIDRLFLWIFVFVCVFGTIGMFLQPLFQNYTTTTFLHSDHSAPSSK
T2 sequence (P43681 whole entry): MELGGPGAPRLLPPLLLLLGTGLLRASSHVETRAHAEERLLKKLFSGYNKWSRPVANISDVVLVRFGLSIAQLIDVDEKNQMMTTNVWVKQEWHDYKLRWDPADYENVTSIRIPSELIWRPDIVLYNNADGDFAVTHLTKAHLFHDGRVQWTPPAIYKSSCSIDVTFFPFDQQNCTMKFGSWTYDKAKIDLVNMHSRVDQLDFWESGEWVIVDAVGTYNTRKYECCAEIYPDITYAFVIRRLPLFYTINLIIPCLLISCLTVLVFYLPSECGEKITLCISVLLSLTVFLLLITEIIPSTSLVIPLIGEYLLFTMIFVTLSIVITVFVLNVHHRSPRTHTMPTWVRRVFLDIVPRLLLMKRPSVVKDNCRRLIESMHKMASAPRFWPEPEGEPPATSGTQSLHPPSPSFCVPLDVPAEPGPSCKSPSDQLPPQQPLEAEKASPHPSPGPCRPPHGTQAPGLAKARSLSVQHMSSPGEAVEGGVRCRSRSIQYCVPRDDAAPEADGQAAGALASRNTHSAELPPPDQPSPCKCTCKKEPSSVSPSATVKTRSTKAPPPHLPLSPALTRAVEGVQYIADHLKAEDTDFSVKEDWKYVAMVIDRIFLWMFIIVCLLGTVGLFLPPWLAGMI
T1 sequence (P04757 whole entry): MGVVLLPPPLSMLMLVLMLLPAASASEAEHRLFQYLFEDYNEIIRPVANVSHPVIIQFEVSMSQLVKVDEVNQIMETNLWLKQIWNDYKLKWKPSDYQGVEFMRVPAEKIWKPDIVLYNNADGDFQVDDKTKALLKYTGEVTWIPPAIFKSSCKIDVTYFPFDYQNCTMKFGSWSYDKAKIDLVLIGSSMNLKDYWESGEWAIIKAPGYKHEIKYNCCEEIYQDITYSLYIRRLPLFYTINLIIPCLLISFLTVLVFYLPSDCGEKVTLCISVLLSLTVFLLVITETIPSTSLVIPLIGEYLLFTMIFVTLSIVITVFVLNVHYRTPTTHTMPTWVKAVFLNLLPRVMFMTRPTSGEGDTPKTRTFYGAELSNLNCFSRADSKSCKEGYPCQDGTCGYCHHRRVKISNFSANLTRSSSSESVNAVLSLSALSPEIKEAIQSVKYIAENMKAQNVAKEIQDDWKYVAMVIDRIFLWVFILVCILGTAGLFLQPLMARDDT
T1 sequence (P12392 whole entry): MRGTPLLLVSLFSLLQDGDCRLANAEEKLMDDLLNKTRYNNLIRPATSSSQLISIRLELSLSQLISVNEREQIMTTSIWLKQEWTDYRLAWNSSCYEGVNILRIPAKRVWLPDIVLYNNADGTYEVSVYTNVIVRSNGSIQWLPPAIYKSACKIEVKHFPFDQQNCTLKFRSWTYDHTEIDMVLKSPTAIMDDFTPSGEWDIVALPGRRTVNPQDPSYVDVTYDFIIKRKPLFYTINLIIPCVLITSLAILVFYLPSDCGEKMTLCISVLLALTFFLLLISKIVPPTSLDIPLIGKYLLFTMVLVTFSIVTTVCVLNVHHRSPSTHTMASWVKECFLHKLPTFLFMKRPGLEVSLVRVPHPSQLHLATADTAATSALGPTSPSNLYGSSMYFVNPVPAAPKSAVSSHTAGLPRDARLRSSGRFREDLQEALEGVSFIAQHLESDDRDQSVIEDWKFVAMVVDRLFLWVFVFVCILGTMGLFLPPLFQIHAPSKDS

In general, IC50 refers to the concentration needed to halve the response being measured. In general, Emax refers to the greatest response seen or fitted, relative to the assay's reference. For orientation: EC50 means the concentration needed to bring the measured effect to its halfway point. With `Cc1ncc(C#CC2CC2)cc1OC[C@@H]1CCN1`, the Ratio Ki in the data set filed under Rattus norvegicus [1] and in the data set filed under Rattus norvegicus [3] was 16000 throughout. The concentration for half-maximal inhibition (IC50) in [2] is greater than 10 µM. Further, the Emax in [4] is 17%. In data set [5] (hek293), the EC50 entry was “Not Active”.

For `CCCCC#Cc1cnc(C)c(OC[C@@H]2CCN2)c1`, the Ratio Ki in the data set listed under Rattus norvegicus [1] amounted to 7800; in the data set filed under Rattus norvegicus [3], 19000. Moreover, in [2], the concentration for half-maximal inhibition (IC50) was greater than 10 µM. The Activity result is “Dose-dependent effect” with Rattus norvegicus [6], “Non-toxic” in the data set on Mustela putorius furo [10] and “Non-toxic” in the data set with Mustela putorius furo [11]. Besides, the result in the data set with Rattus norvegicus [7] and in the data set with Rattus norvegicus [8] was Active. Moreover, the result with Rattus norvegicus [9] was inactive. Besides, the Emax in data set [4] is 15%. Besides, the half-maximal effective concentration (EC50) result in [5] (hek293) is “Not Active”.

Turning to `CCCCC#Cc1cnc(C)c(OC[C@@H]2CCCN2)c1`, the concentration giving a half-maximal response (EC50) entry in [12] (hek293) and in data set [5] (hek293) was “Not Active” each time.

For orientation: Ki means the dissociation constant of the complex between target and ligand, obtained from inhibition or displacement. Read a high Ki as a looser hold on the target. `CCCCC#Cc1cnc(C(F)(F)F)c(OC[C@@H]2CCN2)c1`: the Ki in [13] was greater than 100 µM. For the same compound, in the data set filed under Rattus norvegicus [14], the Ratio Ki is greater than 100000.

As for `Cc1ncc(C#CCCCCO)cc1OC[C@@H]1CCN1`, the Ratio Ki in the data set listed under Rattus norvegicus [1] amounted to 40000; in the data set filed under Rattus norvegicus [3], 70000; in data set [15], 2. Also, the IC50 in [2] is greater than 10 µM. For the same compound, in [4], the maximum response (Emax) turned out to be 20%. Also, the figures for the 50% effective concentration (EC50) in data set [12] (read-out: EC50) and in data set [5] (hek293) were 0.45 µM and “Not Active”, respectively.

Consider `c1cnc2cc3c(cc2n1)[C@@H]1CNC[C@H]3C1` [VARENICLINE], for which the Activity entry was “Toxic” in the data set on Mustela putorius furo [16]; “Non-toxic” in the data set with Mustela putorius furo [17]; “Toxic” in the data set on Mustela putorius furo [18]; “Toxic” in the data set on Mustela putorius furo [19]; “Toxic” in the data set with Mustela putorius furo [20]; “Toxic” in the data set with Mustela putorius furo [21]. Moreover, the Activity entry in the data set on Mustela putorius furo [22] is reported as “Toxic”. Also, the 50% effective concentration (EC50) in [5] (read-out: EC50) stood at 21 µM.

In the case of `OCCCCC#Cc1cncc(OC[C@@H]2CCN2)c1`, the Ratio Ki in the data set listed under Rattus norvegicus [1] stood at 11000; in the data set filed under Rattus norvegicus [3] it was 31000. The IC50 in data set [23] turned out to be 0.011 µM. The Emax in [24] was 12%. The EC50 in data set [5] (read-out: EC50) was found to be 30 µM.

For `Cc1ncc(C#CCCCCF)cc1OC[C@@H]1CCN1`, the IC50 in data set [2] was greater than 10 µM. Moreover, the concentration giving a half-maximal response (EC50) entry in data set [12] (hek293) and in data set [5] (hek293) was “Not Active” throughout.

In the case of `Cc1ncc(C#CCCCCCl)cc1OC[C@@H]1CCN1`, the values for the Ratio Ki in the data set filed under Rattus norvegicus [1], in the data set filed under Rattus norvegicus [3] and in the data set filed under Rattus norvegicus [14] were 13000, 17000 and 32, respectively. Further, the IC50 in [2] is greater than 10 µM. The EC50 entry in data set [12] (hek293) and in data set [5] (hek293) was “Not Active” each time.
